Data reported in ChEMBL document CHEMBL1833793 (Bioorg Med Chem Lett, 2011).

What was measured:
[1] = biological target: Neuropeptide Y receptor type 4 (Homo sapiens, UniProt P50391); assay: Antagonist activity at human NPY4 receptor assessed as calcium mobilization by FLIPR assay; assay type: functional
Liver microsomes = assay: Intrinsic clearance in human liver microsome; assay type: ADME
[2] = Plasma concentration in rat at 10 mg/kg, po after 4 hrs; assay type: ADME, organism-based; design: dose 10 mg/kg, route oral
How it was run: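 Single oral dose of 10 mg/kg in rats, two animals. Plasma was sampled at 4 h and the two values averaged. LOQ 2 ng/mL.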

[3] = biological target: 5-hydroxytryptamine receptor 2B (Homo sapiens, UniProt P41595); assay: Binding affinity to human 5HT2B receptor
Chain of 5-hydroxytryptamine receptor 2B (P41595 whole entry): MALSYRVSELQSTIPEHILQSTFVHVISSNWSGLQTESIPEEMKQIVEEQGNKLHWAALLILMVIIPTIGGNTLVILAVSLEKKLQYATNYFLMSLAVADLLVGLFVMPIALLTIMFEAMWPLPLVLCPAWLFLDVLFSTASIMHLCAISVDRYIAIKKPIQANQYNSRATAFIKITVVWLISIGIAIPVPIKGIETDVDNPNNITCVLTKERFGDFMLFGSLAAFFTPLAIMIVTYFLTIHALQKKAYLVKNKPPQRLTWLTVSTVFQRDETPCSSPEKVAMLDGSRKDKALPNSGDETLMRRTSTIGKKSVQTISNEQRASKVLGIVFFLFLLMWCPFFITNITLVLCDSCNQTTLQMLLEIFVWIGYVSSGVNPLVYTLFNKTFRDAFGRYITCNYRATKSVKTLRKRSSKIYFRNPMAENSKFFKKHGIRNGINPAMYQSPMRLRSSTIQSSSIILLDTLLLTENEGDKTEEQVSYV

[4] = Plasma protein binding in rat; assay type: ADME, cell-free; conditions: read-out: PPB (converted)
[5] = Apparent permeability from basolateral to apical side of the human Caco2 cells; assay type: ADME, cell-based; conditions: Caco-2
Rattus norvegicus = assay: Inhibition of cPP-induced food intake in po dosed rat administered 1 to 24 hrs before cPP challenge measured for 1 hr; assay type: functional, organism-based
How it was run: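 Rats with lateral-ventricle cannulae dosed po with 20% cyclodextrin vehicle or drug (3, 10, 30 mg/kg) 1, 2, 4, 6 or 24 h before i.c.v. cPP (0.6 nmol); food intake monitored 1 h; randomized weekly crossover, n = 2/condition, 16–20 per group; percent of vehicle + cPP intake, one-way ANOVA with Newman–Keuls.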

[6] = Plasma concentration in cPP-induced feeding rat model at 3 mg/kg, po after 1 hr; assay type: ADME, organism-based; design: dose 3 mg/kg, route oral
How it was run: (§1)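 Satellite rats (n = 2/dose) sampled each week alongside the cPP feeding test; Lu-series dosed po at 3, 10 or 30 mg/kg as suspension in 20% HP-β-cyclodextrin; plasma (ng/mL) and brain tissue (ng/g) levels taken at 1, 2, 4, 6 and 24 h post-dose; mean ± SD reported.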

[7] = Drug uptake in brain of cPP-induced feeding rat model at 3 mg/kg, po after 2 hrs; assay type: ADME, organism-based; design: dose 3 mg/kg, route oral; conditions: read-out: Drug uptake; how it was run: as §1
[8] = Plasma concentration in cPP-induced feeding rat model at 10 mg/kg, po after 6 hrs; assay type: ADME, organism-based; design: dose 10 mg/kg, route oral; how it was run: as §1
[9] = Drug uptake in brain of cPP-induced feeding rat model at 10 mg/kg, po after 1 hr; assay type: ADME, organism-based; design: dose 10 mg/kg, route oral; conditions: read-out: Drug uptake; how it was run: as §1
[10] = Drug uptake in brain of cPP-induced feeding rat model at 10 mg/kg, po after 2 hrs; assay type: ADME, organism-based; design: dose 10 mg/kg, route oral; conditions: read-out: Drug uptake; how it was run: as §1
[11] = Drug uptake in brain of cPP-induced feeding rat model at 30 mg/kg, po after 2 hrs; assay type: ADME, organism-based; design: dose 30 mg/kg, route oral; conditions: read-out: Drug uptake; how it was run: as §1
[12] = biological target: T1, Neuropeptide Y receptor type 5 (Homo sapiens, UniProt Q15761); assay: Binding affinity to human NPY5 receptor
T1 sequence (Q15761 whole entry): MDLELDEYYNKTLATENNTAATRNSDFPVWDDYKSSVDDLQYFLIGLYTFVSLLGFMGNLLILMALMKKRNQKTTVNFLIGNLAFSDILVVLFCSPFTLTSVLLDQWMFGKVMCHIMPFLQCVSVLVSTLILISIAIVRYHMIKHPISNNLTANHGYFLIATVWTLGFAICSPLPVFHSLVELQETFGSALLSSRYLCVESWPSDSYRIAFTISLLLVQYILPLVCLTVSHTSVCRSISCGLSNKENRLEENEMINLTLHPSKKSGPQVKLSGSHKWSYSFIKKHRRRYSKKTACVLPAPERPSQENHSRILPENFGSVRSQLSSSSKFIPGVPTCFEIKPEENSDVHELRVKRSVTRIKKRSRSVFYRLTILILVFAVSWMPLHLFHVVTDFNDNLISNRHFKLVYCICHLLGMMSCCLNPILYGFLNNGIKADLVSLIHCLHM

Chain of Neuropeptide Y receptor type 4 (P50391 whole entry): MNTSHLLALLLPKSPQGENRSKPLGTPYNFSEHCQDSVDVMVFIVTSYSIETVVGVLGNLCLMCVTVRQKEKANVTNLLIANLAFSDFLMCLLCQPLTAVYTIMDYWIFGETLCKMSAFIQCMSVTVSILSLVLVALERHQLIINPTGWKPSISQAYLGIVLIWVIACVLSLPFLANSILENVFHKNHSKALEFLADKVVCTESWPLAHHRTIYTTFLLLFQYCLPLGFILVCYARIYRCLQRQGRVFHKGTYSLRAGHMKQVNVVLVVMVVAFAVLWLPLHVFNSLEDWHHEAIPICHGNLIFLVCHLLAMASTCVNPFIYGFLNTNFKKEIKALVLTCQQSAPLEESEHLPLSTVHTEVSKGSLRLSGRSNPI

IC50 [1]: > 1000 nM | CL (Liver microsomes): 2.5 L/min | concentration at 4 h [2]: 320 ng/mL | Ki [3]: 245 nM | fraction unbound [4]: 0.006 | Papp B→A [5]: 40.4 ×10⁻⁶ cm/s | concentration at 1 h [6]: 54 ng/mL | concentration at 2 h [7]: 87 ng/g | concentration at 6 h [8]: 46 ng/mL | concentration at 1 h [9]: 179 ng/g | concentration at 2 h [10]: 244 ng/g | concentration at 2 h [11]: 319 ng/g | Ki [12]: 1.5 nM
SMILES: CS(=O)(=O)NC[C@H]1CC[C@H](Nc2nc3c(s2)CCSc2ccccc2-3)CC1
inhibition (Rattus norvegicus): Dose-dependent effect
